Reference: ChEMBL document CHEMBL5338825, “Structure-Based Discovery of Inhibitors of the SARS-CoV-2 Nsp14 N7-Methyltransferase” (J Med Chem, 2023)
Calls of active or inactive are those of the source. The calls are words filed in the database; no cut-off is given here.

Assays:
[1] = target: RNA 5'-monophosphate methyltransferase (Homo sapiens) (UniProt Q7Z5W3); experiment: Inhibition of human BCDIN3D using biotin-tagged microRNA-145 and 3H-SAM as substrate at 10 uM incubated for 1 hrs by TopCount scintillation proximity assay relative to control
How it was run: (§1)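 Human methyltransferase panel, radiometric assays. Each compound tested at a single 10 μM concentration in triplicate. Enzymes inhibited by more than 50% were taken on to concentration–response.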

Bacteria = experiment: Inhibition of beta-lactamase AmpC (unknown origin) pre-incubated with compound for 5 mins followed by substrate addition and measured after 1.5 mins by absorbance based plate reader analysis; conditions: time 6.5 min
How it was run: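 AmpC at 2 nM preincubated 5 min with compound at room temperature in 50 mM KPi, pH 7.0, with 1% v/v DMSO. Started with 50 μM CENTA (read at 405 nm) or 50 μM nitrocefin (read at 490 nm), monitored 1 min 30 s. Initial rate taken as % of DMSO control. Top concentration in triplicate; eight-point half-log curves in triplicate where inhibition exceeded 40%.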

[2] = target: Histone-lysine N-methyltransferase, H3 lysine-36 specific (Homo sapiens) (UniProt Q96L73); experiment: Inhibition of human NSD1 using chicken nucleosome and 3H-SAM as substrate at 10 uM incubated for 1 hrs by TopCount scintillation proximity assay relative to control; how it was run: as §1
[3] = target: Histone-lysine N-methyltransferase KMT5B (Homo sapiens) (UniProt Q4FZB7); experiment: Inhibition of human SUV420H1 using Biotin-tagged H4K20me1 and 3H-SAM as substrate at 10 uM incubated for 1 hrs by TopCount scintillation proximity assay relative to control
How it was run: (§2)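 Selectivity panel against human SAM-dependent methyltransferases, radiometric format. Single test concentration of 10 μM, triplicate, read as percent inhibition.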

[4] = target: Histone-lysine N-methyltransferase NSD3 (Homo sapiens) (UniProt Q9BZ95); experiment: Inhibition of human NSD3 using chicken nucleosome and 3H-SAM as substrate at 10 uM incubated for 1 hrs by TopCount scintillation proximity assay relative to control; how it was run: as §1
[5] = target: Histone-arginine methyltransferase CARM1 (Homo sapiens) (UniProt Q86X55); experiment: Inhibition of human PRMT4 using biotin-tagged Histone H3 and 3H-SAM as substrate at 10 uM incubated for 1 hrs by TopCount scintillation proximity assay relative to control; how it was run: as §1
[6] = target: Replicase polyprotein 1ab (Severe acute respiratory syndrome coronavirus 2) (UniProt P0DTD1); experiment: Competitive inhibition of N-terminal 6His/SUMO-tagged SARS-CoV-2 NSP14 expressed in Escherichia coli Rosetta 2 (DE3) PlysS cells using 5'GpppACCCCCCCCC-Biotin 3' and 3H-SAM as substrates at increasing concentration incubated for 30 mins by TopCount scintillation proximity assay
How it was run: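 Competition pattern read from IC50 shifts. […] Separately, SAM fixed at 1.25 μM (5× Km) with RNA varied up to 0.5 μM (10× Km). A linear rise of IC50 with substrate concentration was taken as competitive inhibition.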

Homo sapiens = species: Homo sapiens; experiment: Inhibition of human EZH2 using biotin-tagged Histone H3 and 3H-SAM as substrate at 10 uM incubated for 1 hrs by TopCount scintillation proximity assay relative to control; how it was run: as §1
[7] = target: Histone-lysine N-methyltransferase SUV39H2 (Homo sapiens) (UniProt Q9H5I1); experiment: Inhibition of human SUV39H2 using Biotin-tagged histone H3 and 3H-SAM as substrate at 10 uM incubated for 1 hrs by TopCount scintillation proximity assay relative to control; how it was run: as §2
[8] = target: Replicase polyprotein 1ab (Severe acute respiratory syndrome coronavirus 2, UniProt P0DTD1); experiment: Inhibition of N-terminal 6His/SUMO-tagged SARS-CoV-2 NSP14 expressed in Escherichia coli Rosetta 2 (DE3) PlysS cells using 5'GpppACCCCCCCCC-Biotin 3' and 3H-SAM as substrates incubated for 30 mins by TopCount scintillation proximity assay
[9] = target: N-lysine methyltransferase SMYD2 (Homo sapiens) (UniProt Q9NRG4); experiment: Inhibition of human SMYD2 using biotin-tagged p53 and 3H-SAM as substrate at 10 uM incubated for 1 hrs by TopCount scintillation proximity assay relative to control; how it was run: as §2
[10] = target: Histone-lysine N-methyltransferase NSD2 (Homo sapiens) (UniProt O96028); experiment: Inhibition of human NSD2 using chicken nucleosome and 3H-SAM as substrate at 10 uM incubated for 1 hrs by TopCount scintillation proximity assay relative to control; how it was run: as §1
[11] = target: Protein arginine N-methyltransferase 7 (Homo sapiens) (UniProt Q9NVM4); experiment: Inhibition of human PRMT7 using biotin-tagged Histone H2B and 3H-SAM as substrate at 10 uM incubated for 1 hrs by TopCount scintillation proximity assay relative to control; how it was run: as §1
[12] = target: Replicase polyprotein 1ab (Severe acute respiratory syndrome coronavirus 2) (UniProt P0DTD1); experiment: Non-covalent inhibition of N-terminal 6His/SUMO-tagged SARS-CoV-2 NSP14 expressed in Escherichia coli Rosetta 2 (DE3) PlysS cells using 5'GpppACCCCCCCCC-Biotin 3' and 3H-SAM as substrates incubated for 30 mins by TopCount scintillation proximity assay
How it was run: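 Radiometric N7-MTase assay tracking [3H]-methyl transfer from SAM onto the cap of […] RNA, run with 0.01% v/v Triton X-100. Concentration–response in triplicate to give IC50.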

Chain of Histone-lysine N-methyltransferase KMT5B (Homo sapiens) (Q4FZB7 whole entry, looked up): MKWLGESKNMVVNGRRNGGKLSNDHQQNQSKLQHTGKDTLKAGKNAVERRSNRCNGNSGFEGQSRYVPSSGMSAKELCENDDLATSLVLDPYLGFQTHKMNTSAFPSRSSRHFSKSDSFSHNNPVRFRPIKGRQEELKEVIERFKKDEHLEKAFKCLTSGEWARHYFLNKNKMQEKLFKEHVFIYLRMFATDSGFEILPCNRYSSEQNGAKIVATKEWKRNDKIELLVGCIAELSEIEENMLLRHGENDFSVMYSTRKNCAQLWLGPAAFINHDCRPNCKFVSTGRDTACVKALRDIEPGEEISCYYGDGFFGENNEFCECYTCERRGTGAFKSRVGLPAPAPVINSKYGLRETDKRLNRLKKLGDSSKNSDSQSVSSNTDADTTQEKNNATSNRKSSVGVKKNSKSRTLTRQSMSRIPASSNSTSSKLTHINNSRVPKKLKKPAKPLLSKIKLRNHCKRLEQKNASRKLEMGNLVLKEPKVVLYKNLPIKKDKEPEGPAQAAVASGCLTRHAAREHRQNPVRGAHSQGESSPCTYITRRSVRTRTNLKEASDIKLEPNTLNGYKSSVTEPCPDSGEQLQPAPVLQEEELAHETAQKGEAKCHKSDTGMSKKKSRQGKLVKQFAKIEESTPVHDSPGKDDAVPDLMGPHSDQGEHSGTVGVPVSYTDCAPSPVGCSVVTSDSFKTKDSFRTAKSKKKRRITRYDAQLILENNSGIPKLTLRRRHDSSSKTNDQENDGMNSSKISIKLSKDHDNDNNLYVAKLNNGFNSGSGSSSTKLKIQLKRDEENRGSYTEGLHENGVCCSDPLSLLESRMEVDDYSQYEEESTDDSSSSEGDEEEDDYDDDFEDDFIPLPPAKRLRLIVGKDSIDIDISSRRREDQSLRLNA
Chain of N-lysine methyltransferase SMYD2 (Homo sapiens) (Q9NRG4 whole entry): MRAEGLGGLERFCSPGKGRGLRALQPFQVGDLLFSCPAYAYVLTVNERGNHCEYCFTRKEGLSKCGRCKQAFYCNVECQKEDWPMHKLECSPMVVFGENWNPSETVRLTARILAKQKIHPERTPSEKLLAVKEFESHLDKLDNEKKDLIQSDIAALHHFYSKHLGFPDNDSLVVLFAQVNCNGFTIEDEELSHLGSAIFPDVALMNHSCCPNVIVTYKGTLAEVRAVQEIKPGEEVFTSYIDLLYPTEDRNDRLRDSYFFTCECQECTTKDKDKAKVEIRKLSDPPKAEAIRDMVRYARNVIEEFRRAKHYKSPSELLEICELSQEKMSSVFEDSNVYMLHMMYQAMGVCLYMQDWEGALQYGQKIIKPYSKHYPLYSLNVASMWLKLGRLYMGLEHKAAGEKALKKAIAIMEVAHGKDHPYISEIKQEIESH
Chain of Histone-lysine N-methyltransferase, H3 lysine-36 specific (Homo sapiens) (Q96L73 whole entry): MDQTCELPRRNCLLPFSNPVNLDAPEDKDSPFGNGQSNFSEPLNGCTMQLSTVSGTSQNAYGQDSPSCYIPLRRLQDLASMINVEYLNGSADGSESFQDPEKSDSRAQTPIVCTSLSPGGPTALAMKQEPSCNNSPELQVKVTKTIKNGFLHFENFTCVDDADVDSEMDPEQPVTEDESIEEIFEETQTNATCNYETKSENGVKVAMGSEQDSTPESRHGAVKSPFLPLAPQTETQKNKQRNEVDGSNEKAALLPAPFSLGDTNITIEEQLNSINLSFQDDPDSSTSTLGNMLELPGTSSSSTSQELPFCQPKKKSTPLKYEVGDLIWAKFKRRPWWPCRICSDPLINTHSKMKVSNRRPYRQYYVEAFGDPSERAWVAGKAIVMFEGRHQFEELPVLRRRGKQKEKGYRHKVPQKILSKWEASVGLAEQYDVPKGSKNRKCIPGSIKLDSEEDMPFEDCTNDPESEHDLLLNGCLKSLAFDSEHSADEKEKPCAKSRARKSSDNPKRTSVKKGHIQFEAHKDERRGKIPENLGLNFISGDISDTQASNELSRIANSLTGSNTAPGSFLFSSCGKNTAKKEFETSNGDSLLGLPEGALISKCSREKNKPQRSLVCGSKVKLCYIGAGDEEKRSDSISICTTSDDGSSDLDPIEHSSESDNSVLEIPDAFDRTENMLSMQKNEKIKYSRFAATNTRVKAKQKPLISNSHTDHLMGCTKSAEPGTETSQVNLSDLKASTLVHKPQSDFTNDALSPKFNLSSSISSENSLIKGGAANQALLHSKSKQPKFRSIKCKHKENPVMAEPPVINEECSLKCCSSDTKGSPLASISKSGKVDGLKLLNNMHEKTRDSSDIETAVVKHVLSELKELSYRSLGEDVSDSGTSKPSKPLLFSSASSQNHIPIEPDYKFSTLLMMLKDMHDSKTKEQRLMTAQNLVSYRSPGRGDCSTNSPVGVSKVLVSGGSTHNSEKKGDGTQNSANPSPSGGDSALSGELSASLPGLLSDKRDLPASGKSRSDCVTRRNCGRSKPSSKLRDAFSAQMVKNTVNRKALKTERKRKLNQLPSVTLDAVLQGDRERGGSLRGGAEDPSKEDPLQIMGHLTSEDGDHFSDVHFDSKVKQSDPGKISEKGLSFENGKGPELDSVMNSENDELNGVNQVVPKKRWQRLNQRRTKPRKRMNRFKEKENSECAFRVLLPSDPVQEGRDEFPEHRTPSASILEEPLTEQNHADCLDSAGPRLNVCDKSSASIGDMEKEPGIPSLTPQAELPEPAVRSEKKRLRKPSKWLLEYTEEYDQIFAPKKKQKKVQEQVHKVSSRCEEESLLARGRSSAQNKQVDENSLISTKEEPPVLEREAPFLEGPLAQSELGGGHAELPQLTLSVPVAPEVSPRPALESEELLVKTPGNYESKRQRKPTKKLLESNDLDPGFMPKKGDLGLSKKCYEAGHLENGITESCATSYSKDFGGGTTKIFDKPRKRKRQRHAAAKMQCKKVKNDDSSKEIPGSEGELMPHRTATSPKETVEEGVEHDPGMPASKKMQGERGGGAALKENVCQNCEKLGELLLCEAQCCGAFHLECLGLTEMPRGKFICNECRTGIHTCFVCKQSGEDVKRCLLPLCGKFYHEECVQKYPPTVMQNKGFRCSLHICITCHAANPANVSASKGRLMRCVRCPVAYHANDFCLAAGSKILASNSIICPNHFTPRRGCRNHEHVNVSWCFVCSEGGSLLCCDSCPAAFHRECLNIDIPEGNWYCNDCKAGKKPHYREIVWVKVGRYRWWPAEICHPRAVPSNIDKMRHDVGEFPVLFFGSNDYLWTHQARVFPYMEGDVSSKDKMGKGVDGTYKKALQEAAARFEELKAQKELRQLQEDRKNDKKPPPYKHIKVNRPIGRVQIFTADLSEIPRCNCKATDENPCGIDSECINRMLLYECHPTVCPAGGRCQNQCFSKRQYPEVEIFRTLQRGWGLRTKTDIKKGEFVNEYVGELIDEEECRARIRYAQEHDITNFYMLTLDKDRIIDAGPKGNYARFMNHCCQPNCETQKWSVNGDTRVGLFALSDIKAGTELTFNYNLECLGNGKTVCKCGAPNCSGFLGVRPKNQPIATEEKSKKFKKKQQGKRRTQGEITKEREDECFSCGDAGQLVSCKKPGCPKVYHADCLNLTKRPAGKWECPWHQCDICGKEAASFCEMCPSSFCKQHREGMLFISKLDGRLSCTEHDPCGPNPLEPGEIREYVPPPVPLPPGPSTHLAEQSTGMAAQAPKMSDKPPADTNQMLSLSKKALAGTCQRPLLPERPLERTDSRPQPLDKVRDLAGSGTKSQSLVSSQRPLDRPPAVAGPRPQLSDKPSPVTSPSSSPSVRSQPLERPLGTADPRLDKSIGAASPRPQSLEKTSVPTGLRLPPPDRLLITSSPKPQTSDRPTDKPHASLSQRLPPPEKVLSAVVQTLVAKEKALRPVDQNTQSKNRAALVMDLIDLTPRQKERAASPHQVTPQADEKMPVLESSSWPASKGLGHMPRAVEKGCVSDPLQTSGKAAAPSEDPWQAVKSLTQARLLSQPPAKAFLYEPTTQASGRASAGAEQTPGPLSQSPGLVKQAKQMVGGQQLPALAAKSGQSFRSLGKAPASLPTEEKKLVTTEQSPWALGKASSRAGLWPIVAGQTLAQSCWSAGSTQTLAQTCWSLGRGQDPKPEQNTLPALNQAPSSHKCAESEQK
Chain of Histone-lysine N-methyltransferase SUV39H2 (Homo sapiens) (Q9H5I1 whole entry): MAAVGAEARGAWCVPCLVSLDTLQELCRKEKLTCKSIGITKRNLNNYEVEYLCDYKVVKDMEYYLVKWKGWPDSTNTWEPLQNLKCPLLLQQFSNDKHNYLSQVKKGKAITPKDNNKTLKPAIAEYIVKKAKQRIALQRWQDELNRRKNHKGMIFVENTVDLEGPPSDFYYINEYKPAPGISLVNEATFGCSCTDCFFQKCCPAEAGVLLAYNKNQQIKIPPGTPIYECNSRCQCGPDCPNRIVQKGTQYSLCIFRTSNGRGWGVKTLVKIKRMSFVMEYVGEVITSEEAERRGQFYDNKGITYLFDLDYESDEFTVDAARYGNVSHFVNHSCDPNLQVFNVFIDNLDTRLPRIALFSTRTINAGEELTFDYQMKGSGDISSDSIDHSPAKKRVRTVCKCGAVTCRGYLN
Chain of Histone-arginine methyltransferase CARM1 (Homo sapiens) (Q86X55 whole entry): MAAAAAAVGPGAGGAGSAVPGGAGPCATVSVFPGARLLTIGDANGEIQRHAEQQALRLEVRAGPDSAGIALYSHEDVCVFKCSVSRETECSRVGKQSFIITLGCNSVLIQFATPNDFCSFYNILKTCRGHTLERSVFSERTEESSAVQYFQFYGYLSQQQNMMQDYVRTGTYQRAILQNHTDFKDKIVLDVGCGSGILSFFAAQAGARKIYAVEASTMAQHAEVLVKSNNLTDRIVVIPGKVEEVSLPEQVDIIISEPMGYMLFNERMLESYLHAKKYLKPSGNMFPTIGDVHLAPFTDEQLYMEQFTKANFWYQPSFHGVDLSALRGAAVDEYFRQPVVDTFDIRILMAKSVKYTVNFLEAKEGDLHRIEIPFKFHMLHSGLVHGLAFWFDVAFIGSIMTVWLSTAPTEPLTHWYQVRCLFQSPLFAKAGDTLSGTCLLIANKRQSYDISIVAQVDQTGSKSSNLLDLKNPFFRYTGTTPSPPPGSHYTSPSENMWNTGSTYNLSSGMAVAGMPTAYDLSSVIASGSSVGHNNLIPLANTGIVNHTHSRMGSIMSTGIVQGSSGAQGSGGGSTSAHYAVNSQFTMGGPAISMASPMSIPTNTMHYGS

With `Cc1c(C(=O)/C=C/c2ccc(O)c([N+](=O)[O-])c2)c(C#N)c2n1CCC2` the inhibition [1] was < 50%, the inhibition (Bacteria) was “Active” and the inhibition [2] was < 50%. For the same molecule, the inhibition [3] was < 50%, the inhibition [4] was < 50% and the inhibition [5] was < 50%. For the same molecule, the inhibition [6] was “Active”, the inhibition (Homo sapiens) was < 50% and the inhibition [7] was < 50%. For the same molecule, the IC50 [8] was 50 µM, the inhibition [9] was < 50% and the inhibition [10] was < 50%. For the same molecule, the inhibition [11] was < 50% and the inhibition [12] was “Active”.
